# Tb MetRS inh = T. brucei MetRS inhibitors, primary screen, biochemical, luminescence; methionyl-tRNA synthetase (Trypanosoma brucei brucei); purified T. brucei MetRS, ATP depletion, Kinase-Glo luminescence; inhibition, % at 11.9 µM; hit rate 0.4% among 360,000; AID 624268, 2012;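 active = inhibition above a per-plate cutoff of the control wells' mean inhibition plus 3 SD, cut at about 5.5% in these data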;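 note: 0% = DMSO wells median and 100% = median of wells with control inhibitor compound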
#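 Test system: purified T. brucei MetRS enzyme. Also added: ATP, methionine and E. coli bulk tRNA substrates. Compound: 11.9 µM single point. Schedule: 15 min enzyme-compound preincubation, 2 h reaction, 10 min detection, 25 °C. Signal: luciferase luminescence of residual ATP, Kinase-Glo. Evaluation: percent inhibition versus plate control medians. Controls: DMSO wells, low control.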
# H9c2 TAG inh = inhibitors of triacylglycerol accumulation, primary screen, cell-based, uHTS, fluorescence, H9c2; H9c2 cells, Nile Red lipid (TAG) fluorescence; cells loaded with 200 µM oleic acid; inhibition, % at 12.5 µM; hit rate 0.66% among 230,000;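 active = pattern-corrected inhibition of lipid staining of at least 50% with the nuclear-stain viability signal not falling by more than 50%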;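 note: 0% = DMSO wells and 100% = triacsin C control wells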
# AHR act = AHR activators, primary screen, cell-based, luminescence, luciferase reporter, human | AID 2796, 2010 | activation, % at 5 µM | Aryl hydrocarbon receptor (Homo sapiens), P35869 | hit rate 2.5% among 320,000 | AHR-responsive luciferase reporter cells; in the data active = activation above about 47%;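 note: 0% = vehicle wells and 100% = reference agonist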
# Target sequence (P35869 whole entry, looked up): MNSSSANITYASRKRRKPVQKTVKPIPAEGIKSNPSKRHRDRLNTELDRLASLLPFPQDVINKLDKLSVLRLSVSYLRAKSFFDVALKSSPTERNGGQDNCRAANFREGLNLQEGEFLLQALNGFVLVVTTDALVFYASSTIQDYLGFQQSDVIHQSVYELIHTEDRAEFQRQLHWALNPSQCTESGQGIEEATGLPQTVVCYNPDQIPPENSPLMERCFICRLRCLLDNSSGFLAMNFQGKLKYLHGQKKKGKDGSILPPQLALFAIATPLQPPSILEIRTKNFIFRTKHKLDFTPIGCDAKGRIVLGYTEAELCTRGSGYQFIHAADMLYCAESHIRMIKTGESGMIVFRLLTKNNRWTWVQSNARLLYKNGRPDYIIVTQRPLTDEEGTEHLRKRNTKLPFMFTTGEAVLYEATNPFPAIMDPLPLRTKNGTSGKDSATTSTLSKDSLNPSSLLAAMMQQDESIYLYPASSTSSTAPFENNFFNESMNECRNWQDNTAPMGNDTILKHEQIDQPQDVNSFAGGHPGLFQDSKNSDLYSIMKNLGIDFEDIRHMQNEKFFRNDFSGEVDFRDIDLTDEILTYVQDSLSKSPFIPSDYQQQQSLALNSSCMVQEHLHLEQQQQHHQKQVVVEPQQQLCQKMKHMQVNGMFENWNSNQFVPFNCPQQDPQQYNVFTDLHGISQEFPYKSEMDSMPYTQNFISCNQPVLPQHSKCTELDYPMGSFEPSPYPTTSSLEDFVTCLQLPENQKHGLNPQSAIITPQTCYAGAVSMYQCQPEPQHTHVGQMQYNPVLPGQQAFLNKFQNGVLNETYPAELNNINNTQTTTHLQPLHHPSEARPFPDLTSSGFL
# Efflux pump mplx = inhibitors of Candida efflux pumps in yeast, primary screen, S. cerevisiae, Nile Red, multiplex. S. cerevisiae Candida pump triplex. hit rate 0.44% among 330,000. inhibition, % at 10 µM;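 active = plate passing quality check with inhibition over a set limit, or well fluorescence over plate mean plus 4 SD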;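 note: Nile Red retained in pooled yeast measured as flow cytometry median fluorescence; 0% = buffer negative control and 100% = Enniatin B positive control; higher means more Nile Red kept so more efflux inhibition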
# SMARCA2 act = SMARCA2 (BRM) function activators, primary screen, cell-based, luminescence, high throughput | activation, % at 9.1 µM | hit rate 1% among 370,000 | MG213 cells, MMTV-luciferase reporter, dexamethasone, overnight | AID 652017, 2013; in the data active = activation above about 7.8%;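 note: 0% = vehicle wells and 100% = reference activator wells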
# * marks the source's active call; other numbers are inactive results; . = no result shown. Compounds with a hit are over-represented: about 4.1% of the library has one in this group of screens.
SMILES,Tb MetRS inh,H9c2 TAG inh,AHR act,Efflux pump mplx,SMARCA2 act
Cc1ccc(NCC(=O)N/N=C/c2cc3ccccc3nc2Cl)cc1,0,27,60*,0,7
COC(=O)c1cc(-c2cc(Cl)ccc2OC)c(=O)n2c1CCC2,.,.,.,.,-1
O=C(Nc1c(-c2ccc(F)cc2)nc2ncccn12)c1ccc(F)cc1,.,.,.,.,-2
N#C/C(=C/c1ccc([N+](=O)[O-])cc1)C(=O)Nc1ccccc1O,-1,.,68*,0,7
CCc1nnc(NC(=S)Nc2ccccc2)s1,0,2,15,0,7.8*
Cc1cc(/C=C(\C#N)c2nc3ccccc3[nH]2)c(C)n1C,1,.,55*,0,-1
S=c1[nH]nc(-c2cc(-c3ccccn3)nc3ccccc23)o1,-1,0,73*,0,-2
c1ccc(N(c2ccccc2)c2nc(-n3ccnc3)nc(-n3ccnc3)n2)cc1,0,-4,3,0,3
COc1ccc(-c2[nH]ncc2N=Nc2cc(C)cc(C)c2)cc1,0,16,66*,0,-4
Oc1c(C=Nc2cccnc2)sc2ccccc12,-2,6,31,0,7.9*
COc1ccc(OC)c(Nc2nc(-c3sc(NC(=O)c4ccccc4)nc3C)cs2)c1,.,.,55*,0,.
CCN(c1ccccc1)S(=O)(=O)c1ccc(Cl)c(NC(=O)COC(=O)c2cc(O)c3ccccc3c2O)c1,.,.,123*,0,.
COc1ccc2c(OC)cc(-c3ccccc3)nc2c1,0,0,70*,0,-2
Cn1c(C(=O)Nc2ccc(Cl)cc2)cc2cc(Cl)ccc21,-1,.,68*,0,-1
COc1cc(OC)c(NC(=O)c2cncn2-c2ccc(F)cc2)cc1Cl,0,.,65*,0,-4
COc1ccc(C2=NN(C(=O)CSc3nccn3C)C(c3ccco3)C2)cc1 (centres undefined),0,0,-1,0,0
CN(c1ccccc1)S(=O)(=O)c1cccc(NC(=O)c2cccc(C#N)c2)c1,0,-2,4,0,-2
CCOc1ccc(C2c3[nH]c4ccccc4c3CCN2C(=O)Cn2cncn2)cc1 (centres undefined),-1,-16,68*,0,5
Cc1ccc(-n2c(SCC(=O)Nc3ccc4c(c3)OCCO4)nnc2-c2cccnc2)cc1,.,.,.,.,-4
COc1ccc(N2CCN(CCNS(=O)(=O)c3ccccc3[N+](=O)[O-])CC2)cc1,.,.,.,.,-1
CCOC(=O)N(C)[C@H]1C[C@H]2c3[nH]c4cccc(-c5cccc(F)c5)c4c3CCN2C(=O)[C@H]1[C@H](C)O,.,.,.,.,-2
C=CCNc1ncnc2ccccc12,0,.,18,0,-1
CC(C)C[C@@H]1COc2cccc(N3CCSCC3)c2S(=O)(=O)N1C,.,.,.,.,-1
COc1ccccc1NC(=O)c1ccc2c(c1)N(CC#N)C(=O)C(C)(C)O2,0,.,62*,0,0
COc1ccc(-c2sc3cc(OC)c(OC)cc3c2C#CCCO)cc1,0,2,32,0,-1
SMILES,Tb MetRS inh,H9c2 TAG inh,AHR act,Efflux pump mplx,SMARCA2 act
Cc1ccc(CS(=O)(=O)Cc2ccc(C(=O)NCc3ccco3)o2)cc1,-1,.,2,0,0
CN(C)c1nc(Nc2ccc(Cl)cc2)nc(OCC#N)n1,0,-1,49*,0,-4
Cc1ccc(C(C(=O)NC2CCCC2)N(Cc2ccc3c(c2)OCO3)C(=O)c2snc(C(N)=O)c2N)cc1 (centres undefined),-1,-7,3,0,3
O=C(NCCc1ccccc1F)c1cc2ccccn2n1,.,.,.,.,6
CC(OC(=O)c1ccccc1C(=O)N(C)c1ccccc1)C(=O)Nc1ccc(C(N)=O)cc1 (centres undefined),0,2,5,0,-3
Nc1ccc2c(c1)C(=O)c1ccccc1-2,0,22,-5,0,-2
CCCCC(=O)Nc1nn(CCC)c2nc3ccccc3cc12,-1,6,47*,0,1
CC(=O)N1CCCN(S(=O)(=O)c2ccc3c(c2)oc(=O)n3C)CC1,.,.,.,.,-4
O=C(O)CSc1cc(NS(=O)(=O)c2ccc(Cl)cc2)c2ccccc2c1O,0,.,50*,0,-3
Cc1ccc(O)c(NC(=O)c2onc(C)c2Cl)c1,-1,.,72*,0,4
O=C(Nc1cnccn1)Nc1ccccc1F,0,22,61*,0,1
O=C(C[C@H]1C[C@H](C(=O)N2CCCCC2)[C@@]2(CCc3ccccc3)c3[nH]c4cc(-c5ccco5)ccc4c3CCN2C1=O)NCc1cccc(C(F)(F)F)c1,0,58*,.,0,-1
O=C1N=c2ccccc2=C1c1[nH]c(=S)[nH]c1O,-1,.,61*,0,-1

# High-throughput results as filed in PubChem.
